The entries come from a sample that favours hits as a whole.
IDH1 mut inh – inhibitors of human IDH1 R132H | IDH1 R132H reductase, diaphorase/resazurin fluorescence, 60 min | inhibition, % at 10 µM | hit rate 0.18% among 70,000; in the data active = inhibition above about 34%; inconclusive = no clear call, values can overlap the other calls; inactive = below about 11%;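 also: 0% = DMSO and 100% = no enzyme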
T cruzi growth-1 – blocks T. cruzi growth in NIH3T3 culture; T. cruzi beta-gal in NIH3T3, GalScreen luminescence, 90 h; inhibition, % at 8.34 µM; hit rate 5.9% among 77,000;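 active = mean inhibition above about 93%, with at least 55% of replicates each passing it, limit read from the data, passing the limit was not always enough; inconclusive = only one of those two conditions holds; inactive = neither condition holds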
KDM4C inh – blocks human GASC-1 (KDM4C) demethylase activity; Q9H3R0; hit rate 0.15% among 96,000; inhibition, % at 12.5 µM; GST-KDM4C 2-372, H3K9me3 peptide, LANCE TR-FRET;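 active = mean replicate inhibition above about 25%, with at least 55% of replicates also reaching it, limit read from the data, passing the limit was not always enough; inconclusive = only one of those two conditions met; inactive = neither condition met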
Target sequence (Q9H3R0 2-372 limits assumed): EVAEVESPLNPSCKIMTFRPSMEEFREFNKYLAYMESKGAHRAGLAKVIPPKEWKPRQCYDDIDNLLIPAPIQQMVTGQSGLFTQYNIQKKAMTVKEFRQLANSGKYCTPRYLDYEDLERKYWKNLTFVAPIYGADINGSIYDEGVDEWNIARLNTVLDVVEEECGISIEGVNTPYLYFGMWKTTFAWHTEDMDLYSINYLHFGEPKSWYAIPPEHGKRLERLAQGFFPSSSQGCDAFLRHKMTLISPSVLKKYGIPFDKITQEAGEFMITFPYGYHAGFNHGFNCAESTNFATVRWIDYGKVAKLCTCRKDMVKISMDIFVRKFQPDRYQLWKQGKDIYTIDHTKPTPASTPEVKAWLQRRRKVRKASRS
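System: N-terminal GST-fused human GASC-1 (KDM4C) fragment, residues 2-372; amount: enzyme final amount 10 nM; incubation: reaction 30 min RT, detection step 1 h RT; medium: HEPES buffer, pH 7.5, plus ascorbate; technique: LANCE TR-FRET, Eu antibody, ULight-streptavidin, EDTA, ex 340 nm, em 618/671 nm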
T cruzi growth-2 – inhibitors of T. cruzi proliferation. AID 651739. inhibition, % at 8.35 µM. hit rate 72% among 5,600. T. cruzi beta-gal in NIH3T3, GalScreen luminescence, 90 h. shares compounds with T cruzi growth-1;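 active = mean replicate inhibition above about 95% and at least 55% of replicates individually reaching it, limit read from the data; inconclusive = only one of the two criteria is met; inactive = neither criterion is met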
T cruzi growth-3 – inhibitors of T. cruzi proliferation. hit rate 21% among 5,600. AID 651740. inhibition, % at 2.09 µM. T. cruzi beta-gal in NIH3T3, GalScreen luminescence, 90 h. shares compounds with T cruzi growth-1;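 active = mean inhibition above about 95%, with at least 55% of replicates also reaching it, limit read from the data; inconclusive = meets just one of the two conditions; inactive = meets neither condition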;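 also: plate controls were neutral control median for no effect and positive control median for full effect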
3T3 cytotox – NIH/3T3 (mouse) viability loss | shares compounds with T cruzi growth-1 | NIH/3T3 viability, CellTiter-Glo ATP luminescence, 90 h | cytotoxicity (signal decrease), % at 8.35 µM | hit rate 14% among 5,600 | AID 651742;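 active = mean signal decrease across replicates above about 35% based on untreated-well scatter, with enough replicates individually passing, limit read from the data; inconclusive = no rule stated though some were filed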;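 also: 0% = median of neutral control wells and 100% = median of positive control wells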
NIH3T3 tox 2 – NIH/3T3 (mouse) viability loss; AID 651744; hit rate 56% among 5,600; NIH/3T3 viability, CellTiter-Glo ATP luminescence, 90 h; inhibition, % at 24.9 µM; shares compounds with T cruzi growth-1;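 active = mean loss of cell viability signal at or above a set limit, and enough replicates individually reaching it; inconclusive = meets only the mean limit or only the replicate share; inactive = meets neither condition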;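 also: 0% = median of neutral control wells and 100% = median of positive control wells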
Active calls of the source: *; ? = inconclusive; / = no result shown; ! = not active in a repeat.

SMILES	IDH1 mut inh	T cruzi growth-1	KDM4C inh	T cruzi growth-2	T cruzi growth-3	3T3 cytotox	NIH3T3 tox 2
C[C@H]1CN([C@@H](C)CO)S(=O)(=O)c2ccc(C#CC3CC3)cc2O[C@H]1CN(C)C(=O)c1cccc(F)c1	/	/	2	/	/	/	/
O=C(C[C@H]1C=C[C@@H](NC(=O)CN2CCOCC2)[C@H](CO)O1)NCCc1ccccc1	0	-26	0	/	/	/	/
Cc1ccc(S(=O)(=O)N(C)C[C@@H]2OCCCC[C@@H](C)Oc3ccc(NS(=O)(=O)c4cccs4)cc3C(=O)N([C@H](C)CO)C[C@H]2C)cc1	0	59	1	/	/	/	/
O=C(CSc1nc2ccccc2s1)Nc1cc(Cl)cc(Cl)c1	0	/	/	/	/	/	/
Cc1ccc(S(=O)(=O)N2CC[C@@H]3[C@@H](CO)Nc4ccc(-c5ccccc5F)cc4[C@@H]32)cc1	/	116*	-3	100*	103*	15	17
Cc1ccc(S(=O)(=O)Nc2ccc3c(c2)C(=O)N([C@@H](C)CO)C[C@H](C)[C@H](CN(C)S(=O)(=O)c2ccc(F)cc2)OCCCC[C@H](C)O3)cc1	/	116*	0	104*	67	-2	9
CCS(=O)(=O)N1[C@H](C#N)[C@@H](c2ccc(C#Cc3ccccc3F)cc2)[C@H]1CO	/	34	5	/	/	/	/
CS(=O)(=O)N1CC2(C1)[C@H](c1ccccc1)[C@@H](CO)N2CC1CC1	/	/	0	/	/	/	/
COCC#Cc1ccc2c(c1)O[C@H](CN(C)Cc1ccccc1F)[C@H](C)CN([C@H](C)CO)S2(=O)=O	-2	-1	1	/	/	/	/
COc1cccc(-c2ccc3c(c2)[C@@H]2[C@@H](CCN2S(=O)(=O)c2ccccc2C)[C@H](CO)N3)c1	/	28	1	/	/	/	/
COc1ccc(CN(C)C[C@H]2OCCCC[C@H](C)Oc3ccc(NS(=O)(=O)c4ccc(Cl)cc4)cc3C(=O)N([C@H](C)CO)C[C@H]2C)cc1	0	94	0	/	/	/	/
Cc1noc(C)c1NC(=O)N[C@H]1C=C[C@@H](CC(=O)NCCCN(C)C)O[C@@H]1CO	0	5	1	/	/	/	/
COc1cccc(NC(=O)N(C)C[C@@H]2Oc3ncc(C#Cc4ccccc4)cc3C(=O)N([C@@H](C)CO)C[C@@H]2C)c1	0	?	/	100*	58	29	12
O=C(C[C@H]1CC[C@@H]2[C@H](COC[C@H](O)CN2Cc2ccc3c(c2)OCO3)O1)Nc1ccccc1	/	50	2	/	/	/	/
COc1cccc(-c2ccc3c(c2)O[C@H](CN(C)Cc2cncnc2)[C@H](C)CN([C@@H](C)CO)S3(=O)=O)c1	-6	97*	-5	?	58	31	64*
Cc1cccc(S(=O)(=O)N2CC[C@@H]3[C@H](CO)N(C)c4ccc(Br)cc4[C@@H]32)c1	/	?	0	111*	31	24	-2
CC(C)NC(=O)N1[C@@H]2CNC[C@H]1C2c1ccc(-c2ccc(C#N)cc2)cc1 (stereo not given in full)	/	/	-1	/	/	/	/
C[C@H]1CCCCO[C@@H](CN(C)C(=O)Nc2ccc(C(F)(F)F)cc2)[C@@H](C)CN([C@@H](C)CO)C(=O)c2cc(NC(=O)c3ccccc3)ccc2O1	/	102*	-2	108*	113*	-5	19
CN(C)C(=O)c1ccc(-c2ccc(C3[C@H]4CNC[C@@H]3N4CC3CCCCC3)cc2)cc1 (stereo not given in full)	/	/	1	/	/	/	/
CO[C@H]1CN(C)C(=O)c2ccc(NS(=O)(=O)C3CCCCC3)cc2OC[C@@H](C)NC[C@H]1C	-1	-31	6	/	/	/	/
C[C@@H]1CN([C@@H](C)CO)C(=O)c2cc(N(C)C)ccc2O[C@@H](C)CCCCO[C@@H]1CN(C)C(=O)Cc1ccccc1	-3	44	4	/	/	/	/
C[C@@H]1CN([C@@H](C)CO)C(=O)Cc2cc(NC(=O)CCN3CCOCC3)ccc2O[C@H]1CN(C)C(=O)Nc1ccc(F)cc1	3	-12	0	/	/	/	/
C[C@@H]1CCCCO[C@@H](CN(C)Cc2ccc(C(=O)Nc3ccccc3N)cc2)[C@@H](C)CN([C@H](C)CO)C(=O)c2cc(NC(=O)Nc3ccc(C(F)(F)F)cc3)ccc2O1	0	/	1	/	/	/	/
CC(C)CC#Cc1ccc2c(c1)O[C@@H](CN(C)Cc1ccc3c(c1)OCO3)[C@@H](C)CN([C@H](C)CO)S2(=O)=O	-2	93	/	/	/	/	/
COc1ccc(NC(=O)N2CCCCN3[C@H](CO)[C@H](c4ccc(C#Cc5ccccc5)cc4)[C@H]3C2)cc1	/	62	/	/	/	/	/
SMILES	IDH1 mut inh	T cruzi growth-1	KDM4C inh	T cruzi growth-2	T cruzi growth-3	3T3 cytotox	NIH3T3 tox 2
COc1cccc(S(=O)(=O)N2CCCCN3[C@H](CO)[C@@H](c4ccc(-c5cccnc5)cc4)[C@@H]3C2)c1	/	94	0	/	/	/	/
OC[C@@H]1[C@@H](c2ccc(-c3ccccc3F)cc2)[C@@H]2CN(Cc3cccnc3)CCCCN12	/	85	5	/	/	/	/
C/C=C/c1ccc2c(c1)O[C@H](CN(C)C)[C@@H](C)CN([C@H](C)CO)S2(=O)=O	5	10	0	/	/	/	/
CC(C)CC#Cc1ccc2c(c1)O[C@H](CN(C)C(=O)C1CCC1)[C@@H](C)CN([C@@H](C)CO)S2(=O)=O	/	106*	-2	107*	83	15	104*
Cc1ccc(S(=O)(=O)N2C[C@H](O)COC[C@@H]3O[C@@H](CC(=O)NCc4ccc(Cl)c(Cl)c4)CC[C@H]32)cc1	/	81	-1	/	/	/	/
Cc1ccc(S(=O)(=O)Nc2ccc3c(c2)CC(=O)N([C@@H](C)CO)C[C@@H](C)[C@H](CN(C)S(=O)(=O)c2cccs2)O3)cc1	0	-4	-3	/	/	/	/
CCN1[C@@H]2c3ccc(C4=CCCCC4)c(=O)n3C[C@H]1[C@H](CO)[C@H]2C(=O)NCc1ccccn1	/	26	-1	/	/	/	/
C[C@@H]1CN([C@H](C)CO)C(=O)Cc2cc(NC(=O)Nc3ccc(C(F)(F)F)cc3)ccc2O[C@@H]1CN(C)Cc1ccc(C(=O)Nc2ccccc2N)cc1	0	?	-1	100*	106*	55*	97*
O=C(C1CCOCC1)N1CC[C@@H]2[C@@H](CO)Nc3ccc(-c4ccc(F)cc4)cc3[C@@H]21	/	105*	3	99*	60	-13	14
COc1ccc(C#Cc2cnc3c(c2)C(=O)N([C@H](C)CO)C[C@H](C)[C@@H](CN(C)C(=O)Nc2cccc(OC)c2)O3)cc1	0	110*!	-1	96*	47	-4	29*
C[C@H](CO)N1C[C@H](C)[C@H](CN(C)C(=O)Nc2ccc(C(F)(F)F)cc2)Oc2c(NC(=O)c3ccc(-c4nccs4)cc3)cccc2C1=O	/	116*	-5	102*	72	31	84*

Compound activity (PubChem)
